In ChEMBL document CHEMBL1139401, “5-(4-Chlorophenyl)-5,6-dihydro-1,3-oxazepin-7(4H)-one derivatives as lipophilic cyclic analogues of baclofen: design, synthesis, and neuropharmacological evaluation” (2008) one finds Activity data, which are given here for three compounds.

What all share (format): functional
Common to all, as to conditions: route intraperitoneal

Assay [1] has as its system Mus musculus. Nature of the assay: Decrease in cognitive impairment in albino mouse assessed as retention latency at 3 mg/kg, ip after 45 mins by passive avoidance reflex test. The essentials:
(§1)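 Passive avoidance in male albino mice (20–25 g), five per group, housed singly from the day before training. Drug in DMSO was given ip 30, 45, 60 or 90 min before the training trial. Mice were put in the light side of a two-compartment apparatus and the door to the dark side was opened. The retention test next day used the shock generator off. Latency reported as mean ± SEM.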

Assay [2] has as its system Mus musculus. Put plainly: Decrease in cognitive impairment in albino mouse assessed as retention latency at 3 mg/kg, ip after 90 mins by passive avoidance reflex test. The gist of the method:
as §1

The test system of assay [3] is Mus musculus. Put plainly: Muscle relaxant activity in albino mouse at 3 mg/kg, ip after 60 mins by traction test. Also on record: scale not given: the % may be the effect or the level left. The essentials:
(§2)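 Traction test in male albino mice (20–25 g), five per group, given drug ip in DMSO. Success required touching the wire with at least one hind paw within 5 s; otherwise scored as failure. Mice were tested 30, 45, 60 and 90 min after dosing, immediately before the rotarod. Results are % successful, mean ± SEM.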

Assay [4] concerns Mus musculus. Nature of the assay: Decrease in cognitive impairment in albino mouse assessed as retention latency at 3 mg/kg, ip after 60 mins by passive avoidance reflex test. The gist of the method: as §1
Assay [5] deals with Mus musculus. Put plainly: Analgesic activity in albino mouse assessed as retention latency at 3 mg/kg, ip after 60 mins by hot plate test. The gist of the method: (§3)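 Male albino mice (20–25 g), five per group, given drug in DMSO ip; vehicle controls got DMSO alone. Mice were placed in a glass cylinder on a 54 °C metal plate. Latency to hind-paw lick or jump was recorded, with a 30 s cut-off. Testing was 30, 45, 60 and 90 min post-injection. Values are mean ± SEM.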
On the technique in general: In hot-plate and tail-flick tests a longer latency is read as antinociception.

The subject of assay [6] is Mus musculus. Nature of the assay: Neuropharmacological effect in albino mouse assessed as spontaneous locomotor activity at 3 mg/kg, ip after 30 mins. The gist of the method:
(§4)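 Male albino mice (20–25 g), five per group, got ip drug in DMSO or DMSO vehicle and went back to their home cages. After 30, 45, 60 or 90 min each was placed alone in a Plexiglas box and spontaneous locomotor activity was recorded. Tests were run in the morning. Values are mean ± SEM.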

Assay [7] relates to Mus musculus. Put plainly: Neuropharmacological effect in albino mouse assessed as endurance time at 3 mg/kg, ip after 90 mins by rotarod test. The essentials:
(§5)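 For the rotarod, the cylinder was 6 cm diameter, 30 cm high and turned at 12 rpm. Male albino mice were trained the day before to stay on for 300 s, and those not reaching this were excluded. Endurance time (max 300 s) was measured 30, 45, 60 and 90 min after ip drug in DMSO or vehicle. Five mice per group; mean ± SEM.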

Assay [8] deals with Mus musculus. Nature of the assay: Neuropharmacological effect in albino mouse assessed as endurance time at 3 mg/kg, ip after 45 mins by rotarod test. The essentials:
as §5

Assay [9] relates to Mus musculus. Put plainly: Muscle relaxant activity in albino mouse at 3 mg/kg, ip after 30 mins by traction test. Also on record: scale not given: the % may be the effect or the level left. The essentials:
as §2

In assay [10] the test system is Mus musculus. Put plainly: Analgesic activity in albino mouse assessed as retention latency at 3 mg/kg, ip after 30 mins by hot plate test. The essentials: as §3
Assay [11] deals with Mus musculus. Put plainly: Neuropharmacological effect in albino mouse assessed as spontaneous locomotor activity at 3 mg/kg, ip after 90 mins. The gist of the method:
as §4

The subject of assay [12] is Mus musculus. Put plainly: Neuropharmacological effect in albino mouse assessed as spontaneous locomotor activity at 3 mg/kg, ip after 60 mins. The gist of the method:
as §4

The test system of assay [13] is Mus musculus. Nature of the assay: Analgesic activity in albino mouse assessed as retention latency at 3 mg/kg, ip after 90 mins by hot plate test. The gist of the method: as §3
Assay [14] deals with Mus musculus. Put plainly: Neuropharmacological effect in albino mouse assessed as endurance time at 3 mg/kg, ip after 60 mins by rotarod test. The essentials: as §5
(In the rotarod test animals must keep their balance on a rotating rod.)

Assay [15] deals with Mus musculus. Nature of the assay: Decrease in cognitive impairment in albino mouse assessed as retention latency at 3 mg/kg, ip after 30 mins by passive avoidance reflex test. The gist of the method: as §1
The test system of assay [16] is Mus musculus. Nature of the assay: Analgesic activity in albino mouse assessed as retention latency at 3 mg/kg, ip after 45 mins by hot plate test. The essentials:
as §3

Assay [17] deals with Mus musculus. Nature of the assay: Neuropharmacological effect in albino mouse assessed as duration of loss of righting reflex at 3 mg/kg, ip. The essentials: (§6)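 Male albino mice (20–25 g), five per group, injected ip (drug in DMSO). Loss of righting reflex was inability to right within 30 s, after which mice were laid supine in a 90° trough. Return was righting twice within 1 min. Onset was recorded, and duration was the time from loss to return. Values are mean ± SEM.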

Assay [18] has as its system Mus musculus. Put plainly: Neuropharmacological effect in albino mouse assessed as onset of loss of righting reflex at 3 mg/kg, ip. The gist of the method:
as §6

For assay [19], the system named is Mus musculus. Put plainly: Muscle relaxant activity in albino mouse at 3 mg/kg, ip after 45 mins by traction test. Also on record: scale not given: the % may be the effect or the level left. The gist of the method:
as §2

For assay [20], the system named is Mus musculus. Put plainly: Neuropharmacological effect in albino mouse assessed as endurance time at 3 mg/kg, ip after 30 mins by rotarod test. The essentials: as §5
For assay [21], the system named is Mus musculus. Nature of the assay: Muscle relaxant activity in albino mouse at 3 mg/kg, ip after 90 mins by traction test. Also on record: scale not given: the % may be the effect or the level left. The gist of the method:
as §2

Assay [22] relates to Mus musculus. Put plainly: Neuropharmacological effect in albino mouse assessed as spontaneous locomotor activity at 3 mg/kg, ip after 45 mins. The essentials:
as §4

As for `CCCCCCCCCCCC1=NCC(c2ccc(Cl)cc2)CC(=O)O1` (stereo unspecified), the Activity was found to be 114.73 s in assay [1]; 72.45 s in assay [2]; 40% in assay [3]; 88.14 s in [4]; 18.56 s in assay [5]; 20.12 m in assay [6]. The Activity in assay [7] was found to be 145 s; in assay [8], 188 s; in assay [9], 45%; in [10], 7.82 s; in [11], 15.66 m; in [12], 14.11 m. Further, the Activity in assay [13] worked out at 24.43 s; in assay [14], 178 s; in assay [15] it was 152.34 s; in assay [16] it was 13.21 s; in [17], 60.25 min; in assay [18], 38.23 min. The Activity was determined as 43% in [19], 232 s in [20], 40% in assay [21] and 16.21 m in assay [22].
As to `NCC(CC(=O)O)c1ccc(Cl)cc1` (stereo unspecified) [BACLOFEN], the Activity in assay [1] was 121.46 s; in assay [2], 128.56 s; in assay [3] it was 53%; in assay [4] it was 121.44 s; in assay [5], 14.36 s; in assay [6] it was 30.21 m. Further, the Activity was found to be 254 s in [7]; 225 s in [8]; 50% in assay [9]; 13.42 s in assay [10]; 35.64 m in assay [11]; 30.76 m in [12]. The Activity in [13] worked out at 14.22 s; in assay [14] it was 234 s; in assay [15], 125.34 s; in assay [16], 15.35 s; in assay [17], 35.23 min; in assay [18] it was 20.24 min. The Activity in assay [19] came out at 52%; in assay [20], 214 s; in assay [21], 53%; in [22], 28.48 m.
Turning to `CCCCCCCC/C=C/CCCCCCCC1=NCC(c2ccc(Cl)cc2)CC(=O)O1` (stereo unspecified), the Activity in assay [1] is 110.36 s; in [2], 68.44 s; in assay [3], 33%; in [4], 75.44 s; in [5], 23.61 s; in [6], 11.45 m. In addition, the Activity is 128 s in assay [7]; 175 s in assay [8]; 35% in [9]; 9.34 s in [10]; 9.25 m in assay [11]; 10.61 m in assay [12]. Further, the Activity in assay [13] is listed as 28.43 s; in assay [14], 155 s; in assay [15], 146.23 s; in assay [16] it was 15.77 s; in [17] it was 93.37 min; in assay [18], 38.65 min. For the same compound, the Activity in assay [19] was found to be 35%; in assay [20], 198 s; in assay [21], 31%; in assay [22], 9.33 m.
